Data reported in ChEMBL document CHEMBL3046238, “Synthesis and biological activity evaluation of 1,2,3-thiadiazole derivatives as potential elicitors with highly systemic acquired resistance” (2009).
Calls of active or inactive are those of the source. The rule behind the calls is not given here.

Key:
Assay type in all cases: functional
Botrytis cinerea = assay: Antifungal activity against Botryotinia fuckeliana assessed as growth inhibition at 50 ug/mL measured after 2 days post dose; conditions: for inhibition of growth at 50 µg/mL: 48 h, read-out: GI
Alternaria solani = assay: Antifungal activity against Alternaria solani assessed as growth inhibition at 50 ug/mL measured after 2 days post dose; conditions: 48 h, read-out: GI
Mycosphaerella arachidis = assay: Antifungal activity against Mycosphaerella arachidis assessed as growth inhibition at 50 ug/mL measured after 2 days post dose; conditions: 48 h, read-out: GI
Ustilaginoidea virens = assay: Antifungal activity against Villosiclava virens assessed as growth inhibition at 50 ug/mL measured after 2 days post dose; conditions: for inhibition of growth at 50 µg/mL: 48 h, read-out: GI
Alternaria kikuchiana = assay: Antifungal activity against Alternaria kikuchiana assessed as growth inhibition at 50 ug/mL measured after 2 days post dose; conditions: for inhibition of growth at 50 µg/mL: 48 h, read-out: GI
Sclerotinia sclerotiorum = assay: Antifungal activity against Sclerotinia sclerotiorum assessed as growth inhibition at 50 ug/mL measured after 2 days post dose; conditions: for inhibition of growth at 50 µg/mL: 48 h, read-out: GI
Cytospora mali = assay: Antifungal activity against Valsa mali assessed as growth inhibition at 50 ug/mL measured after 2 days post dose; conditions: for inhibition of growth at 50 µg/mL: 48 h, read-out: GI
Fusarium fujikuroi = assay: Antifungal activity against Fusarium fujikuroi assessed as growth inhibition at 50 ug/mL measured after 2 days post dose; conditions: 48 h, read-out: GI
[1] = system: Fusarium oxysporum f. sp. vasinfectum; assay: Antifungal activity against Fusarium oxysporum f. sp. vasinfectum assessed as growth inhibition at 50 ug/mL measured after 2 days post dose; conditions: for inhibition of growth at 50 µg/mL: 48 h, read-out: GI
Fusarium oxysporum = assay: Antifungal activity against Fusarium oxysporum assessed as growth inhibition at 50 ug/mL measured after 2 days post dose; conditions: for inhibition of growth at 50 µg/mL: 48 h, read-out: GI
Tobacco mosaic virus [2] = assay: (§1) Induction of systemic acquired resistance against Tobacco mosaic virus (TMV) in tobacco plants exposed to 500 ug/mL compound through leaf spray followed by 7 days culture under green house conditions assessed as inhibition of viral growth in leaves infected with Tobacco mosaic virus (TMV) measured 72 hr post viral infection by half-leaf juice rubbing method; design: scale not given: the % may be the effect or the level left
How it was run: (§2)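 Tobacco plants received compound by leaf spray or by soil irrigation, with double-distilled water as CK. Newly grown leaves were then rub-inoculated with TMV (5.88×10-2 μg/mL), and plants were kept at 25 °C for 72 h. Lesions on inoculated leaves were counted. Inhibition = (CK−A)/CK×100 from mean lesion numbers versus control.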

Colletotrichum lagenaria = assay: Antifungal activity against Colletotrichum lagenaria assessed as growth inhibition at 50 ug/mL measured after 2 days post dose; conditions: 48 h, read-out: GI
Fusarium graminearum = assay: Antifungal activity against Fusarium graminearum assessed as growth inhibition at 50 ug/mL measured after 2 days post dose; conditions: 48 h, read-out: GI
How it was run: (§3)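 Compound stock at 500 μg/mL in DMF, diluted with sterile water in the dish and mixed into potato dextrose agar before setting. A 4 mm diameter fungal plug is placed on the plate and cultured at 24-26 °C. Colony diameter is measured after 2 days.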

Phomopsis asparagi = assay: Antifungal activity against Phomopsis asparagi assessed as growth inhibition at 50 ug/mL measured after 2 days post dose; conditions: for inhibition of growth at 50 µg/mL: 48 h, read-out: GI
Puccinia triticina = assay: Antifungal activity against Puccinia triticina inoculated on 500 ug/mL compound pre-treated wheat plants with 3 to 5 leaves assessed as growth inhibition
How it was run: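 Healthy wheat plants at the 3-5 leaf stage were sprayed with compound (500 μg/mL) and then inoculated with spores. Inhibition percentage was calculated against the corresponding spore stack.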

Alternaria mali = assay: Antifungal activity against Alternaria mali assessed as growth inhibition at 50 ug/mL measured after 2 days post dose; conditions: for inhibition of growth at 50 µg/mL: 48 h, read-out: GI
[3] = system: Colletotrichum gloeosporioides; assay: Antifungal activity against Glomerella cingulata assessed as growth inhibition at 50 ug/mL measured after 2 days post dose; conditions: for inhibition of growth at 50 µg/mL: 48 h, read-out: GI
Tobacco mosaic virus [4] = assay: as §1, with “50” for “500”; design: scale not given: the % may be the effect or the level left; how it was run: as §2
Phytophthora infestans = assay: Antifungal activity against Phytophthora infestans assessed as growth inhibition at 50 ug/mL measured after 2 days post dose; how it was run: as §3
Ceratobasidium cereale = assay: Antifungal activity against Ceratobasidium cereale assessed as growth inhibition at 50 ug/mL measured after 2 days post dose; conditions: 48 h, read-out: GI
Rhizoctonia solani = assay: Antifungal activity against Rhizoctonia solani assessed as growth inhibition at 50 ug/mL measured after 2 days post dose; conditions: 48 h, read-out: GI
[5] = system: Botryosphaeria berengeriana; assay: Antifungal activity against Botryosphaeria berengeriana assessed as growth inhibition at 50 ug/mL measured after 2 days post dose; conditions: 48 h, read-out: GI

SMILES | growth inhibition (GI) (Botrytis cinerea) | inhibition of growth at 50 µg/mL (Alternaria solani) [%] | inhibition of growth at 50 µg/mL (Mycosphaerella arachidis) [%] | growth inhibition (GI) (Ustilaginoidea virens) | inhibition of growth at 50 µg/mL (Sclerotinia sclerotiorum) [%] | inhibition of growth at 50 µg/mL (Cytospora mali) [%] | inhibition of growth at 50 µg/mL (Fusarium fujikuroi) [%] | inhibition of growth at 50 µg/mL [1] [%] | inhibition of growth at 50 µg/mL (Fusarium oxysporum) [%] | Activity (Tobacco mosaic virus [2]) | inhibition of growth at 50 µg/mL (Colletotrichum lagenaria) [%] | inhibition of growth at 50 µg/mL (Fusarium graminearum) [%] | growth inhibition (GI) (Phomopsis asparagi) | growth inhibition (GI) (Puccinia triticina) | inhibition of growth at 50 µg/mL (Alternaria mali) [%] | inhibition of growth at 50 µg/mL [3] [%] | inhibition of growth at 50 µg/mL (Botrytis cinerea) [%] | inhibition of growth at 50 µg/mL (Ustilaginoidea virens) [%] | inhibition of growth at 50 µg/mL (Alternaria kikuchiana) [%] | inhibition of growth at 50 µg/mL (Phomopsis asparagi) [%] | also measured
CCCc1sc(NC(=O)c2snnc2C)nc1-c1ccc(Cl)cc1Cl | inactive | 4 | 35.7 | inactive | 22.2 | 4.3 | 21.1 | 3.6 | 10 | 20% | 11.8 | 25 | inactive | 30% | 6.9 | 12 | – | – | – | – | growth inhibition (GI) (Alternaria kikuchiana): inactive
Cc1nnsc1C(=O)Nc1nc(-c2ccc(Cl)cc2)cs1 | – | 0 | 29.4 | – | 61.5 | 88.9 | 64.3 | 40 | 46.7 | 40% | 13.3 | 18.8 | – | 0% | 15 | 68.4 | 12 | 11.1 | 0 | 37.5 | –
COc1ccc(-c2csc(NC(=O)c3snnc3C)n2)cc1 | inactive | 4 | 14.3 | inactive | 5.6 | 8.7 | 10.5 | 0 | 3.3 | 35% | 5.9 | 25 | inactive | 45% | 15.5 | 4 | – | – | – | – | growth inhibition (GI) (Alternaria kikuchiana): inactive
Cc1csc(NC(=O)c2snnc2C)n1 | inactive | 35.7 | 29.4 | inactive | – | – | 64.3 | – | 15 | 70% | 17.6 | 7.1 | inactive | inactive | 50 | – | – | – | 17.6 | – | growth inhibition (GI) (Sclerotinia sclerotiorum): inactive; growth inhibition (GI) (Cytospora mali): inactive; growth inhibition (GI) [1]: inactive; Activity (Tobacco mosaic virus [4]): 81%; growth inhibition (GI) [3]: inactive
CCc1cnc(NC(=O)c2snnc2C)s1 | – | 21 | 35.7 | – | 3.3 | 61.1 | 0 | 5 | 53.3 | 30% | 26.7 | 50 | – | – | 25 | 36.8 | 0 | 50 | 43.8 | 31.3 | –
Cc1nnsc1C(=O)Nc1nc(-c2ccc([N+](=O)[O-])cc2)cs1 | inactive | 20 | 35.7 | inactive | 11.1 | 26.1 | 5.3 | 14.3 | 13.3 | 0% | 17.6 | 37.5 | inactive | inactive | 24.1 | 8 | – | – | 0 | – | –
COc1ccc(-c2nnc(-c3snnc3C)o2)cc1 | – | 17.6 | 17.6 | – | 23.5 | 47.2 | 0 | 0 | 0 | 80% | – | 37.9 | – | 0% | 37.9 | 29.4 | 31 | 29.4 | – | – | growth inhibition (GI) (Phytophthora infestans): inactive; inhibition of growth at 50 µg/mL (Ceratobasidium cereale): 31%; inhibition of growth at 50 µg/mL (Rhizoctonia solani): 0%; Activity (Tobacco mosaic virus [4]): 78%; inhibition of growth at 50 µg/mL [5]: 33.3%
CCc1sc(NC(=O)c2snnc2C)nc1-c1ccc(Cl)cc1Cl | – | 33.3 | 14.3 | – | 61.5 | 44.4 | 64.3 | 20 | 13.3 | 0% | 26.7 | 25 | – | 0% | 35 | 20.1 | 40 | 33.3 | 37.5 | 12.5 | –
Cc1cccc(-c2nnc(-c3snnc3C)o2)c1 | – | 0 | 23.5 | – | 23.5 | 47.2 | 24.1 | 0 | 0 | inactive | – | 24.1 | – | 98% | 41.4 | 0 | 37.9 | 0 | – | – | inhibition of growth at 50 µg/mL (Phytophthora infestans; 48 h, read-out: GI): 17.1%; inhibition of growth at 50 µg/mL (Ceratobasidium cereale): 37.9%; inhibition of growth at 50 µg/mL (Rhizoctonia solani): 0%; inhibition of growth at 50 µg/mL [5]: 47.2%
CCCCCCc1cnc(NC(=O)c2snnc2C)s1 | – | 21 | 29.4 | inactive | 71.4 | 31 | 64.3 | – | – | 0% | 26.7 | 0 | inactive | – | – | – | 25 | – | 0 | – | growth inhibition (GI) [1]: inactive; growth inhibition (GI) (Fusarium oxysporum): inactive; growth inhibition (GI) (Alternaria mali): inactive; growth inhibition (GI) [3]: inactive
Cc1nnsc1C(=O)Nc1nc(-c2ccccc2)cs1 | – | 15.8 | 14.3 | – | 47.3 | 22.2 | 64.3 | 40 | 13.3 | 70% | 6.7 | 18.8 | – | 0% | 10 | 15.8 | 8.3 | 55.6 | 37.5 | 6.3 | Activity (Tobacco mosaic virus [4]): 74%
